D1 mod: D1 CRE-luciferase signal change, two-sided – cell-based, HEK293 D1, dopamine EC30, D1 allosteric modulator project, primary screen; D(1A) dopamine receptor (Homo sapiens), P21728; dopamine EC30 potentiation; actives deviate in either direction; B-score at 10 µM; actives 5.9% (n = 58,000);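 active means luminescence count or its row- and column-corrected plate score outside the 99.7% band of the plate's sample wells, on either side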
Target sequence (P21728 whole entry, looked up): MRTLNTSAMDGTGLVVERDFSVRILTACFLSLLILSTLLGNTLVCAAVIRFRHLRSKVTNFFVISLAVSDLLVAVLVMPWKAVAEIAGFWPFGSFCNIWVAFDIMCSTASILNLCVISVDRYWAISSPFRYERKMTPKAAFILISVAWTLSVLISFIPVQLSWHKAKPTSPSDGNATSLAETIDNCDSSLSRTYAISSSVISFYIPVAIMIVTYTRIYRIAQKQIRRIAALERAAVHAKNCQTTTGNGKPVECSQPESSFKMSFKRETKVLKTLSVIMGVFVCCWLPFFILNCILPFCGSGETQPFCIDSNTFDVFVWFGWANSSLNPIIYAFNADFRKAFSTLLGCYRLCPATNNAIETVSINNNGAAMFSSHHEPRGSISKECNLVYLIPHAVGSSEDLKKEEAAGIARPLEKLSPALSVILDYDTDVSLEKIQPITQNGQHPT
hDAT+cocaine: changed hDAT dopamine uptake under cocaine IC80, either direction, primary screen, cocaine antagonist project, cell-based, LLC-PK1 hDAT, [14C]-dopamine uptake, MLSMR. Sodium-dependent dopamine transporter (Homo sapiens), Q01959. B-score at 10 µM. AID 449768, 2010. actives 1.3% (n = 110,000). LLC-PK1 hDAT cells, [14C]-dopamine uptake with cocaine IC80; actives deviate in either direction;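 active means Z score or B-score, a plate-position-corrected score, falls beyond the plate's 99.7% confidence bounds, in either direction; inactive means both scores lie inside the 99.7% bounds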
tolC growth inh: growth inhibitors of E. coli tolC mutant, primary screen, strain BW25113 ΔtolC::kan, 384-well; OD615; actives 2.2% (n = 65,000); AID 573, 2007; growth inhibition, % at 10 µM (by protocol);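 active means growth inhibition at or above a cutoff equal to the mean over every tested compound plus 3 SD, cut at about 60% in these data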;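 further: growth measured after 20 h incubation at 37 °C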
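Test system: E. coli BW25113 ΔtolC::kan bacteria | Medium: Kanamycin-containing LB broth (50 µg/mL) | Dosing: One dose of 10 µM final | Times: 20 h incubation with compound, 37 °C | Detection: Optical density read at 615 nm | Read-out basis: Percent growth inhibition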
E coli WT exp: growth inhibitors of wild-type E. coli, primary screen, strain BW25113, expanded library, OD600 | OD600 absorbance | growth inhibition, % at 100 µM | actives 0.15% (n = 98,000) | AID 710, 2007;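 active means growth inhibition above about 50% at one test dose, limit read from the data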;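 further: growth measured after 20 h incubation at 37 °C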
PostGolgi ctrl: growth inhibition of yeast control strain, primary screen, counter-screen for post-Golgi transport modulator project | AID 738, 2007 | efflux-deficient yeast background strain, growth absorbance A615, 16 h | inhibition, % at 10 µM | actives 5% (n = 98,000)
PostGolgi yeast: phenotypic screen on post-Golgi transport, primary screen | inhibition, % at 10 µM | AID 739, 2007 | post-Golgi transport phenotypic cell assay | actives 0.9% (n = 98,000);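 further: yeast cells grown in 1536-well plates; yeast grown about 18 h at 30C before absorbance read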
D1 mod confirm: D1 receptor positive allosteric modulators, retest, confirmation, cell-based, HEK293 D1, CRE-luciferase, duplicate; shares compounds with D1 mod; dopamine EC30 potentiation; stronger effect = higher value; luminescence at 10 µM; actives 88% (n = 2,200); AID 642, 2007;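 active means luminescence in either of two replicates above the same-plate mean plus 3 SD of the low-dose dopamine control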
D1 ag no DA: D1 receptor agonism without dopamine, confirmation, mechanism study for D1 allosteric modulator project, cell-based, HEK293 D1, CRE-luciferase, secondary assay 1; luminescence, no dopamine; stronger effect = higher value; shares compounds with D1 mod; actives 0.8% (n = 1,900); luminescence at 10 µM; in the data active means luminescence above about 3900
Isoprot counter: alters isoproterenol CRE-luciferase response in HEK293 cells; shares compounds with D1 mod; actives 63% (n = 2,200); calls only at 10 µM; HEK293 D1 CRE-luciferase, isoproterenol EC30 counter-screen;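 active means luminescence in either replicate above plate mean of wells with a partly effective reference agonist dose plus 3 SD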;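 further: isoproterenol raises cAMP through native beta-adrenoceptor Gs so signal bypasses D1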
Each line names hits and unclear results; the compound was inactive in the other large screens (follow-up assays come after a bar, where shown). Sampled rows, rich in hits. Any-hit rate of the full collection: about 9.3%. Unless noted, no stated cut-off is given here; in the data, active means inhibition above about 30%; inactive means the rest.

COc1ccc(Cc2nnc(-c3cccc(C)c3)o2)cc1OC	D1 mod 4.34 | D1 mod confirm 13948 | D1 ag no DA inactive | Isoprot counter active
COc1cc(OC)cc(C(=O)N2CCN(C(=O)c3ccc(OC)c(OC)c3)CC2)c1	D1 mod 14 | D1 mod confirm 19992 | D1 ag no DA inactive | Isoprot counter active
COC(=O)C1=C(CSCc2ccccc2)NC(=O)NC1c1cc(C)ccc1C (stereo not drawn)	none (no result: D1 mod, tolC growth inh)
CCN(CCNC(=O)CN(C)S(=O)(=O)c1cccc2nsnc12)c1ccccc1	none (no result: D1 mod, tolC growth inh)
O=C(Cc1ccccc1)NCC(=O)OCC(=O)c1cccs1	none (no result: D1 mod, tolC growth inh)
O=C(NCc1ccccn1)C1Nc2ccc(C(F)(F)F)cc2C2C=CCC12 (stereo not drawn)	none (no result: D1 mod, tolC growth inh, E coli WT exp, PostGolgi ctrl, PostGolgi yeast)
CC(C)COc1cc(=O)[nH]c(SCC(C)C)n1	D1 mod 17.6 | D1 mod confirm 26448 | D1 ag no DA inactive | Isoprot counter active
O=C(O)CSc1nnc(-c2ccc3c(c2)OCO3)o1	none (no result: D1 mod, tolC growth inh)
COc1ccc(CCNc2cc(-c3ccccc3)nc3ncnn23)cc1	none (no result: D1 mod, hDAT+cocaine, tolC growth inh)
COc1cc(C2C(C#N)=C(N)Oc3n[nH]c(-c4ccncc4)c32)cc(OC)c1OC (stereo not drawn)	none
COCCCn1c2nc3ccccc3nc2c2c(=O)n(CC3CCCO3)cnc21 (stereo not drawn)	D1 mod 6.4 | D1 mod confirm 8104 | Isoprot counter inactive
COc1cccc(-n2nnnc2SCC(=O)c2cc(OC)ccc2OC)c1	D1 mod 4.18 | D1 mod confirm inactive | D1 ag no DA inactive | Isoprot counter inactive
Cc1ccc(OCCn2cnc3c(N)ncnc32)cc1	none (no result: D1 mod, tolC growth inh)
CCOC(=O)c1oc2ccccc2c1NC(=O)C1CCCCC1	D1 mod 9.53 | D1 mod confirm 15764 | Isoprot counter active
O=C(Nc1cccc(C(F)(F)F)c1)C12CC3CC(CC(C3)C1)C2	none (no result: D1 mod, tolC growth inh, E coli WT exp, PostGolgi ctrl, PostGolgi yeast)
c1ccc(Nc2cc(-c3ccccc3)nc3ncnn23)cc1	D1 mod 7.92, PostGolgi yeast 92.6 | D1 mod confirm 15552 | D1 ag no DA inactive | Isoprot counter active
CCn1c(=O)c(C(=O)NCc2cccnc2)c(O)c2ccccc21	D1 mod 4.8, hDAT+cocaine -8.4 | D1 mod confirm 13308 | D1 ag no DA inactive | Isoprot counter inactive
COc1ccc(C(=O)c2oc3ccccc3c2N)cc1	none
CC(C)C1Cc2c(C#N)c(N)sc(=S)c2CO1 (stereo not drawn)	D1 mod 10.5 | D1 mod confirm 21832 | D1 ag no DA inactive | Isoprot counter active
COc1ccc(C(=O)NCc2cn3c(C)csc3n2)cc1OC	D1 mod 8.31 | D1 mod confirm 15440 | D1 ag no DA inactive | Isoprot counter active
CC1(C)Cc2c(C#N)c(N)sc(=S)c2CO1	D1 mod 9.11 | D1 mod confirm 17212 | D1 ag no DA inactive | Isoprot counter active
CCOC(=O)C(C)(C)C(=O)C(C)(C)C(O)c1ccccn1 (stereo not drawn)	none
Cc1ccc2nc(SCC(=O)N3CCOCC3)[nH]c2c1	none (no result: D1 mod, tolC growth inh)
N#Cc1ccc(CSc2nnc(Cc3cccs3)n2Cc2ccco2)cc1	none
Cc1ccc(-c2nc3ncccn3c2NC(=O)C2CC2)cc1	D1 mod 2.83 | D1 mod confirm 8360 | D1 ag no DA inactive | Isoprot counter inactive
Fc1cccc(Nc2cc(-n3cccn3)ncn2)c1	D1 mod 8.48 | D1 mod confirm 8308 | D1 ag no DA inactive | Isoprot counter active
COc1ccc(-c2noc(CCC(=O)Nc3cccc(C)c3)n2)cc1	none
COC(=O)c1ccc(CSc2nc3ccccc3[nH]2)o1	none (no result: D1 mod, tolC growth inh)
c1cncc(-c2nnc3sc(C4CCCCC4)nn23)c1	none (no result: D1 mod)
COc1ccc(C(=O)Nc2nnc(Cc3cccs3)s2)cc1OC	D1 mod 3.05 | D1 mod confirm 9388 | D1 ag no DA inactive | Isoprot counter inactive
CC(C)(C)Sc1nc(O)cc(=O)[nH]1	D1 mod 2.1 | D1 mod confirm inactive | D1 ag no DA inactive | Isoprot counter inactive
CCC(C)C(NS(=O)(=O)c1ccc(C)cc1)C(=O)NCCN1CCOCC1 (stereo not drawn)	none (no result: D1 mod, hDAT+cocaine, E coli WT exp, PostGolgi ctrl, PostGolgi yeast)
CC(C)(C)C1=Nn2c(nnc2-c2ccccc2F)SC1	D1 mod 21.4 | D1 mod confirm 20880 | Isoprot counter active
CCOC(=O)c1c(N)sc2c1CCCC2	D1 mod 5.2 | D1 mod confirm 15712 | D1 ag no DA inactive | Isoprot counter active
Cc1cc(-c2cc(C(=O)Nc3ccccc3)on2)nc(NC2CCCC2)n1	none (no result: D1 mod, tolC growth inh, E coli WT exp, PostGolgi ctrl, PostGolgi yeast)
Cc1cc2n(n1)C(c1ccc3c(c1)OCO3)Nc1c(C)cccc1-2 (stereo not drawn)	D1 mod 12, hDAT+cocaine 3.5, tolC growth inh 71 | D1 mod confirm 13912 | D1 ag no DA inactive | Isoprot counter active
c1ccc(Cn2c(-c3ccco3)nc3nc4ccccc4nc32)cc1	D1 mod 3.54 | D1 mod confirm 7452 | D1 ag no DA inactive | Isoprot counter active
Cc1noc(C)c1CSc1nnc(-c2ccccc2)n1Cc1ccco1	D1 mod 4.73 | D1 mod confirm inactive | D1 ag no DA inactive | Isoprot counter inactive
Cc1cc(Nc2ccc(C)c(F)c2)n2ncnc2n1	D1 mod 3.29 | D1 mod confirm inactive | D1 ag no DA inactive | Isoprot counter inactive
CCOC(=O)c1[nH]c(C)c(C(=O)NC2CCN(C(=O)OCC)CC2)c1C	D1 mod 2.13 | D1 mod confirm inactive | D1 ag no DA inactive | Isoprot counter inactive
Cn1c(N)c(C(=O)c2cc(-c3ccccn3)nc3ccccc23)c(=O)[nH]c1=O	none (no result: hDAT+cocaine)
C=C1CCN([C@@H](C)C(=O)NCc2ccc(OC)cc2)S(=O)(=O)c2ccccc21	none (no result: D1 mod, tolC growth inh, E coli WT exp, PostGolgi ctrl, PostGolgi yeast)
Cc1ccccc1Nc1nc(N)nc(CSc2nc3ccccc3c(=O)n2C)n1	none (no result: D1 mod, tolC growth inh)
CCn1nnc(-c2ccccc2NC(=O)c2cc(OC)c(OC)c(OC)c2)n1	D1 mod 5.5 | D1 mod confirm 16052 | D1 ag no DA inactive | Isoprot counter active
Fc1cccc(-c2cc3nc4c(c(N5CCN(c6cnccn6)CC5)n3n2)CCCC4)c1	none (no result: hDAT+cocaine, E coli WT exp, PostGolgi ctrl, PostGolgi yeast)
CC(=O)n1nc(-c2ccco2)nc1N	none
